# From PubChem BioAssay
# A selection: hits, their analogues and other compounds. The true share with any hit is near 1.9%.
# LEDGF integ inh = blocks HIV-1 LEDGF/p75-dependent DNA integration | TR-FRET IN-LEDGF/p75 DNA integration, Eu/Cy5 | inhibition, % at 3.7 µM | 0.64% of 370,000 active;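 active means inhibition above the screen-wide mean plus 3 SD, cut at about 13% in these data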;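 further: signal is the Cy5 over europium emission ratio at 671 and 618 nm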
# UHRF1 MBD2 ctr = human UHRF1 methylated DNA binding inhibitors | Q96T88 | UHRF1 binding to methylated oligo, TR-FRET | inhibition, % at 4.4 µM | 0.75% of 370,000 active | AID 687016; in the data active means inhibition above about 21%;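 further: UHRF1 SRA domain binding a hemimethylated CpG hairpin DNA probe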
# Target sequence (Q96T88 whole entry, looked up, the tested form may be a part): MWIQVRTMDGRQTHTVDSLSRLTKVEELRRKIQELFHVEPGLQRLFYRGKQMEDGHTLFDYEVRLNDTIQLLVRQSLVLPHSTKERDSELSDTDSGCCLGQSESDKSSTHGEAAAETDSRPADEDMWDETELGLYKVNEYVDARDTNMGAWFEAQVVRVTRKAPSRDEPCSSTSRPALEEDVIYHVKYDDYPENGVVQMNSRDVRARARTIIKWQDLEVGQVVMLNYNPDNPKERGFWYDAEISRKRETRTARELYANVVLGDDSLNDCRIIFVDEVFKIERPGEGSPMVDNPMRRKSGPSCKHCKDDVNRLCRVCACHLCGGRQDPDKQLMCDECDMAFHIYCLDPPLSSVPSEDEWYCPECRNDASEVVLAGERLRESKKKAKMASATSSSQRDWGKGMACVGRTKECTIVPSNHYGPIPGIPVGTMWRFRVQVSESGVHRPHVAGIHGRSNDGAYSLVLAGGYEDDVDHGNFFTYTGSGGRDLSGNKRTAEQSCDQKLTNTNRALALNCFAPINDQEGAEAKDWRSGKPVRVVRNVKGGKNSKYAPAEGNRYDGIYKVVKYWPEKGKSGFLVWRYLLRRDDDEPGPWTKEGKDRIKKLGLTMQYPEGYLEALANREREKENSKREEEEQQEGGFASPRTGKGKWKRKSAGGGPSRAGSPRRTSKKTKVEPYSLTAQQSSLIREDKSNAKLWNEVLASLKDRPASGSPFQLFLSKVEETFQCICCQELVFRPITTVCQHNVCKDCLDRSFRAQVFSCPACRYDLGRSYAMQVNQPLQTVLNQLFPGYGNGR
# MBD2 DNA inh = blocks human MBD2 binding to methylated DNA | Q9UBB5 | TR-FRET, MBD2 binding to methylated oligonucleotide | inhibition, % at 4.4 µM | 0.31% of 370,000 active | AID 686964; in the data active means inhibition above about 13%
# TDP2 absorb = TDP2 (human) inhibition, absorbance primary screen; 0.34% of 370,000 active; O95551; recombinant TDP2, T5PNP hydrolysis, p-nitrophenol absorbance 415 nm; AID 720702; inhibition, % at 12.8 µM;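 active means inhibition above the mean of all tested compounds plus 3 SD, set per campaign, cut at about 25% in these data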
#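 test system = human TDP2 enzyme | input = TDP2 enzyme at 120 nM final | medium = 50 mM Tris-HCl pH 7.5 with Mg2+, KCl, DTT, BSA | also added = T5PNP substrate, 5 mM | times = 2 h at 37 °C | technique = epi absorbance | benchmarks = high control without enzyme, low control DMSO plus TDP2 | replication = each compound tested once, singlicate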
# Rin1 Abl inh = human Rin1-Abl interaction inhibition. P00519+Q13671. TR-FRET Rin1/Abl binding, biochemical. inhibition, % at 7.35 µM. 0.4% of 360,000 active; in the data active means inhibition above about 5%, passing the limit was not always enough
# Numbers stand for hits; - = inactive; . = not tested or not shown.
SMILES,LEDGF integ inh,UHRF1 MBD2 ctr,MBD2 DNA inh,TDP2 absorb,Rin1 Abl inh
Cc1cccc(-c2nnc(SCC(=O)Nc3cccc4ccccc34)n2Cc2ccco2)c1,-,-,-,-,.
COC(=O)c1ccc(CSc2nc(-c3ccccc3)cs2)o1,-,21,-,-,-
O=c1[nH]c(CN2CCCCC2)ccc1O,-,-,-,-,18
CCn1c(SCc2nc3sc(C(=O)O)c(C)c3c(=O)[nH]2)nc2ccccc21,-,24.9,-,-,-
COc1ccc(N2C(=O)CC(N(Cc3ccco3)C(=O)CCC(=O)O)C2=O)cc1 (configuration not stated),-,-,-,-,-
O=Cc1ccc(N2Cc3ccccc3C2)cc1,18,-,-,-,-
Cc1n[nH]c(C)c1CCC(=O)N/N=C/C=C/c1ccccc1,-,88,-,-,-
CC(=O)NC1=NC(=O)/C(=C/c2cc(C)n(-c3ccc(NC(C)=O)cc3)c2C)S1,-,-,-,-,-
COc1cc(NC(C)CCCNC(C)C)c2ncccc2c1OC (configuration not stated),14,-,-,-,-
C[C@H]1C2CC(OC(=O)NCc3ccc(Cl)cc3)C(C2)[C@H]2CCCCN21 (some centres not stated),-,-,-,-,.
CC(C)CNS(=O)(=O)/C=C/c1ccccc1CCNC(=O)OC(C)(C)C,-,-,-,-,.
O=C(NCc1ccc2c(c1)OCO2)C(=O)NCC1OCCN1S(=O)(=O)c1ccc(Br)cc1 (configuration not stated),-,-,-,-,-
COc1cc(NCCCCC(C)N)c2nccc(C)c2c1 (configuration not stated),-,-,-,-,-
O=C(Nc1ccccc1)/C(=C\c1ccccc1)NC(=O)c1ccco1,-,-,-,-,-
COC(=O)[C@]12C[C@H](CC(=O)NCC3CCCCC3)C(=O)N(CCc3ccc(OC)c(OC)c3)C1=C[C@H](C1CCCC1)O[C@@H]2C,-,-,-,-,.
COc1cc(CNCCNC(=O)c2cccs2)cc(OC)c1OC,-,-,-,28,-
Cc1ccc(-n2nc3c(=O)n(CC(=O)NCc4ccc(C)o4)nc(C)c3c2C)cc1,-,-,-,-,-
CC(=O)N1CCN(c2ccc(NC(=O)c3cc4ccccc4o3)cc2)CC1,-,-,-,-,-
Cc1ccc(C2=NN(CCC(=O)NC3CCCC3)C(=O)CC2)cc1,-,22.8,-,-,-
O=C(c1ccccc1)N1CCCc2ccccc21,-,20.8,-,-,-
C[C@@H]1CN([C@@H](C)CO)C(=O)c2cc(NC(=O)c3ccccc3)ccc2O[C@@H](C)CCCCO[C@@H]1CN(C)S(=O)(=O)c1ccc(F)cc1,-,21,-,-,-
Cc1c(N=C2SC(CC(=O)Nc3ccccc3)C(=O)N2CCN2CCOCC2)c(=O)n(-c2ccccc2)n1C (configuration not stated),-,28,-,-,-
O=C(CCc1ccccc1)N[C@H]1[C@H](OC(=O)c2cnccn2)CCC[C@@]12C(=O)N(Cc1ccccc1)c1ccccc12,-,-,-,-,.
COc1ccc(CCCNC(=O)C2CCC(=O)N(Cc3ccc(Cl)cc3)C2)cc1 (configuration not stated),-,26,-,-,-
COc1ccc(Cc2c(C(C)(C)C)nc3ccc(C)cn23)c(C)c1,-,24,-,-,-
SMILES,LEDGF integ inh,UHRF1 MBD2 ctr,MBD2 DNA inh,TDP2 absorb,Rin1 Abl inh
O=C1Nc2ccc(S(=O)(=O)N3CCCC3)c3cccc1c23,-,-,-,-,-
CC(=O)c1ccc(-c2cc(C(C)=O)c3n(c2=O)CCC3)cc1,-,-,-,-,.
COc1cc2c(cc1OC)CN(c1nc(CN3CCCC3)nc3sc(C)c(C)c13)CC2,-,34,-,-,-
CC(=O)N1CCN(S(=O)(=O)c2ccc3c(c2)oc(=O)n3C)CC1,-,-,-,-,.
CC1(OC(=O)CCc2ccccc2)C(=O)C=C2C=C(c3ccc(C#N)cc3)N(Cc3ccccc3)C=C2C1=O (configuration not stated),-,-,-,-,-
O=C(NCc1ccccc1)C1=C[C@H](c2ccccc2)C[C@H](OCc2ccc(CO)cc2)O1,-,-,-,-,-
O=C1C(Cl)=C(N2CCC(C(=O)O)CC2)C(=O)c2ccccc21,.,.,.,.,-
O=C(NCc1cccs1)C1CCCN(S(=O)(=O)c2cccc3ccccc23)C1 (configuration not stated),-,-,-,-,.
CN(C)CCOC(C)(c1ccccc1)c1ccccn1 (configuration not stated),-,66,-,-,-
